High-throughput results: PubChem, several laboratories
Shown are actives, neighbours in structure and some others; about 2.9% of the full set was active somewhere.
HEK293 NFkB inh: lowers PMA/ionomycin-induced NF-kB signal in HEK293 cells; 62,000 tested, 0.21% active; AID 465; inhibition, % at 3 µM; HEK-293 NF-kB luciferase reporter, luminescence;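 active means inhibition above the mean of all tested compounds plus 3 SD, cut at about 40% in these data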
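Signal: luciferase luminescence; Material: HEK-293 cells with stable firefly luciferase reporter driven by four HIV NF-kB elements; Probe or stimulus: PMA with ionomycin; Replication: tested once; Times: 1 h compound pretreatment, then 16 h stimulation at 37 °C, 5% CO2; Benchmarks: DMSO and 10 µM reference inhibitor; Evaluation: per-plate % inhibition versus controls.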
SF1 activator: activators of human nuclear receptor SF-1 | Q13285 | CHO-K1 Gal4-SF-1 LBD luciferase reporter; % increase over DMSO SF-1-specific signal | activation, % at 10 µM | 65,000 tested, 1.9% active;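 active means activation above the mean activation of all tested compounds plus 3 SD, cut at about 50% in these data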
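Material: CHO-K1 cells with Gal4–hSF-1 LBD chimera plus Gal4-driven luciferase / Input: 4,000 CHO-K1 cells per well / Incubation: compound exposure 20 h at 37 °C / Signal: luminescence read 15 min after SteadyLite luciferase reagent, after room-temperature equilibration / Read-out: percent activation versus DMSO / Benchmarks: DMSO negative control and −SF1 background wells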
Jurkat tox 60K: cytotoxic compounds reducing Jurkat cell viability; Jurkat E6.1 viability, ATP luminescence, 48 h; inhibition, % at 4 µM; AID 463; 56,000 tested, 1.2% active;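 active means inhibition above the mean inhibition of all tested compounds plus 3 SD, cut at about 28% in these data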
RORA act: RORA (human) activation; activation, % at 10 µM; 65,000 tested, 1.5% active; CHO-K1 Gal4-RORA LBD luciferase reporter, luminescence; percent increase over mock-subtracted basal signal; AID 560; P35398;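 active means activation above the mean of all tested compounds plus 3 SD, cut at about 49% in these data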
Target sequence (P35398 whole entry, looked up, the tested form may be a part): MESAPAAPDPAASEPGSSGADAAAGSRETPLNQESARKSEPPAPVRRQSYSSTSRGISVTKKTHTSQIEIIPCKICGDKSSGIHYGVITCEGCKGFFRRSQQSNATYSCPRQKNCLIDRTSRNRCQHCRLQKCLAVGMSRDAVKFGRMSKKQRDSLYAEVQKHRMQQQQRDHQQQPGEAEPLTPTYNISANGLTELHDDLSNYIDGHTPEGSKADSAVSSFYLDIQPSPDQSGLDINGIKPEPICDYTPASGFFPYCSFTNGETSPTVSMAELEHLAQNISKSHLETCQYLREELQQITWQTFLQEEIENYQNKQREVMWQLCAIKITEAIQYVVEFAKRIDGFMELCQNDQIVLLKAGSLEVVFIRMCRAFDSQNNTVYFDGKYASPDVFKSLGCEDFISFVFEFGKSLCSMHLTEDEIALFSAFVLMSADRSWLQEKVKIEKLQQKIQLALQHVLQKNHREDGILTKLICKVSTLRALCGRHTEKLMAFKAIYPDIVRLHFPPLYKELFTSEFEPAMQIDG
MT1-MMP txn act: MT1-MMP promoter transcription activation. HT1080 MT1-MMP promoter luciferase reporter, luminescence, overnight; active compounds read high. activation factor at 10 µM. 86,000 tested, 0.16% active. AID 750;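 active means activation factor of at least 2 for MT1-MMP transcription at 10 µM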
Each line names hits and unclear results; the compound was inactive in the other large screens; ! = repeats disagree.

CCOc1ccc(-c2cc(C(=O)N3CCN(C)CC3)c3ccccc3n2)cc1	none
O=C(Nc1ccc(NC(=O)C2CC2)nc1)c1cccs1	SF1 activator 52.4
COc1ccc(CNS(=O)(=O)c2cccc(S(=O)(=O)N3CCOCC3)c2)cc1	none (no result: HEK293 NFkB inh, SF1 activator, Jurkat tox 60K, RORA act)
N#Cc1nc(-c2ccc(OCc3ccccc3)cc2)oc1NCc1ccco1	none
Cc1cc(NC(=O)CCCSc2nc(-c3ccco3)cc(C(F)(F)F)n2)n(-c2ccccc2)n1	none (no result: HEK293 NFkB inh, SF1 activator, Jurkat tox 60K, RORA act)
O=C(c1ccco1)N1c2ccccc2Sc2ccccc21	none
CCN(CC)c1ccc(NC(=O)CN2C(=O)CSc3ncccc32)c(C)c1	none
COc1cccc(C2=CC(c3ccccc3)n3nnnc3N2)c1 (stereo not drawn)	RORA act 79 (no result: HEK293 NFkB inh, Jurkat tox 60K)
O=C(Nc1cnc2ccccc2c1)c1cccc(-n2cnnn2)c1	SF1 activator 56
c1coc(CNc2ncnc3sc4c(c23)CCCCC4)c1	none
CC1CCCCN1C(=O)c1cc(-c2ccc(Cl)c(Cl)c2)on1 (stereo not drawn)	RORA act 62
O=C(Nc1cccc(-c2nc3cc(Cl)ccc3o2)c1)C1CCCO1 (stereo not drawn)	SF1 activator 80.9
Cc1cc(-n2ccc(=O)[nH]c2=O)nc(-c2ccccc2)n1	none
Oc1ccccc1-c1cc(-c2ccc3c(c2)OCCO3)n[nH]1	RORA act 55.0 (no result: Jurkat tox 60K)
COc1cc(C(=O)Nc2cccc(-c3nc4cc(C)ccc4o3)c2)cc(OC)c1OC	none
c1ccc(-c2noc(-c3cccc4ccccc34)n2)cc1	SF1 activator 65, RORA act 61, MT1-MMP txn act 2
CCOc1ccc(C(=O)NCC2OCCc3ccccc32)cc1 (stereo not drawn)	none (no result: HEK293 NFkB inh, SF1 activator, Jurkat tox 60K, RORA act)
COc1ccc(C(=S)N2CCCC2)cc1C	none
O=C(c1ccccc1)c1ccc(N2CCCC2)cc1	SF1 activator 77 (no result: Jurkat tox 60K)
CCOc1cccc(-c2nnc3sc(-c4cccs4)nn23)c1	none (no result: HEK293 NFkB inh, Jurkat tox 60K)
Cc1cc2n(n1)C(c1ccccc1)Nc1ccccc1-2 (stereo not drawn)	none
Cc1ccc(-n2nnnc2SC(C)C(N)=O)c(C)c1 (stereo not drawn)	none
Brc1ccc(-c2nnc(-c3ccco3)o2)cc1	none
Clc1ccc(OCCn2cnc3ccccc32)cc1	none
Cc1cccc(-n2nnc(C(=O)Nc3ccc(F)cc3)c2N)c1	SF1 activator 100, RORA act 82
CCC1CCCCN1C(=O)c1cc(-c2ccc(Cl)c(Cl)c2)on1 (stereo not drawn)	RORA act 54
c1ccc(-c2nnc(-c3ccco3)o2)cc1	SF1 activator 51
O=C(/C=C/Nc1cccc(F)c1)c1ccco1	none (no result: HEK293 NFkB inh, SF1 activator, Jurkat tox 60K, RORA act)
Cc1nn2c(-c3ccncc3)nnc2c2ccccc12	none
CCCCOc1ncnc2c1[nH]c1ccc(F)cc12	Jurkat tox 60K 61.1
OCCN1CCN(C(c2cccs2)c2ccc3cccnc3c2O)CC1 (stereo not drawn)	Jurkat tox 60K 53.3
CCOC(=O)N1CCN(c2cc3[nH]c(=S)[nH]c3cc2F)CC1	none
Cc1ccccc1-c1nnc(-c2ccccc2)o1	none
Cc1ccnc(NC(=O)C2CCC(CNc3c(N4CCCC4)c(=O)c3=O)CC2)c1 (stereo not drawn)	none
COc1cccc(-c2nn(C)c3sc(C(=O)Nc4ccc5c(c4)OCCO5)cc23)c1	SF1 activator 80, RORA act 56
COc1nc(-c2ccccc2)ccc1-c1noc(-c2ccco2)n1	SF1 activator 55
C/C(N)=C(/C#N)C(=O)CSc1ccc2c(c1)OCCO2	SF1 activator 57.9
CCN=c1scc(C)n1/N=C/c1ccsc1	SF1 activator 70.5, RORA act 69.0
CCCCOc1ncnc2c1[nH]c1ccccc12	Jurkat tox 60K 76.5
Cc1ccc(Nc2cc(C)nn2-c2nc(C)cc(=O)[nH]2)cc1	HEK293 NFkB inh 68, Jurkat tox 60K 94
COc1ccc(-c2nc(C#N)c(NCC3CCCO3)o2)cc1OC (stereo not drawn)	RORA act 52.7
O=C(O)CSc1nnc(-c2ccncc2)n1C1CCCCC1	none
Cc1cc(NC(=O)CSc2nc(-c3cccs3)cc(C(F)(F)F)n2)no1	Jurkat tox 60K 74.1
O=C(CC(Nc1ccccc1)C(=O)O)c1ccccc1 (stereo not drawn)	RORA act 58.6 (no result: Jurkat tox 60K)
C/C(N)=C(/C#N)C(=O)CSc1nnc(Nc2cccc(C)c2)s1	SF1 activator 69.4
O=c1[nH]c2ccccc2nc1-c1cccs1	SF1 activator 54
Clc1ccc(-n2ncc3c(NCc4ccccn4)ncnc32)cc1	SF1 activator 74 (no result: HEK293 NFkB inh, Jurkat tox 60K)
FC(F)(F)Oc1ccc(Nc2nc3ccccc3o2)cc1	RORA act 71, MT1-MMP txn act 2.2
O=C(NCCc1c[nH]c2ccccc12)c1cnc2sccn2c1=O	SF1 activator 59.8
O=C(CCn1c(=O)oc2ccccc21)NCCN1CCOCC1	none
Cn1cc(-c2nnc(-c3ccccc3)o2)c2ccccc21	MT1-MMP txn act 2.3 (no result: HEK293 NFkB inh, SF1 activator, Jurkat tox 60K, RORA act)
Cc1cc(C)cc(NC2=NC3(CCCCC3)N=C(N)N2)c1	Jurkat tox 60K 66
CC1=CCC(COC(=O)Nc2ccccc2)CC1 (stereo not drawn)	RORA act 90
Cc1ccc2oc(-c3cccc(NC(=O)C4CCCO4)c3)nc2c1 (stereo not drawn)	none
O=C(c1ccco1)N1CCN(c2ccc(Cl)cc2)CC1	RORA act 98
Cn1c(=O)c(C(=O)Nc2cnccn2)c(O)c2ccccc21	RORA act 52
O=C(Cc1ccc(Cl)cc1)NCCN1CCCC1	none
CCOCC(=O)Nc1nnc(C2CCCCC2)s1	RORA act 50 (no result: Jurkat tox 60K)
CCCCC(=O)c1ccc(O)cc1O	none (no result: HEK293 NFkB inh, SF1 activator, Jurkat tox 60K, RORA act)
COc1ccc(-c2ccc(-c3noc(-c4ccco4)n3)c(OC)n2)cc1	none
Cc1ccc2cc3cc(C(=O)N(C)C4CCCCC4)oc3nc2c1	SF1 activator 77
CCOc1ccc(C(=O)OCC(=O)NCc2ccco2)cc1OCC	none
CCc1ccc(NS(=O)(=O)c2cc(OC)ccc2OC)cc1	Jurkat tox 60K 29
COc1cc2c(cc1OC)CN(C(=O)CC1CC3CCC1C3)CC2 (stereo not drawn)	none (no result: MT1-MMP txn act)
CCN(CC)S(=O)(=O)c1ccc2nc(NC(=O)c3cccs3)sc2c1	RORA act 49
Cc1cc(C(=O)COc2ncnc3sccc23)c(C)n1C1CC1	none
O=C(CCCOc1ccc(Cl)cc1Cl)N1CCN(c2ccccn2)CC1	none
COc1cc(-c2cc(C(=O)N3CCN(c4ccccn4)CC3)c3ccccc3n2)cc(OC)c1OC	none
CNc1oc(-c2ccc(OCc3ccccc3)cc2)nc1C#N	SF1 activator 57.5
CCCc1cc(C(=O)N(C2CCCCC2)C2CCCCC2)no1	none
Cc1cc(NCCOCCO)n2ncc(-c3ccc(Cl)cc3)c2n1	RORA act 89
